The test system of series [1] is Mus musculus. As to the kind of experiment: Antiglaucoma activity in normotensive C57BL/6 mouse assessed as reduction in intraocular pressure at 5 mM compound solution in PBS administered topically once daily as bolus dose to one eye for 6 days measured up to 23 hrs post daily administration by tonometer. It is filed as functional. Summed up:
(§1)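 Mice received a 5 mM solution in PBS as a 5 µl topical bolus to one eye once daily for 6 days, with PBS to the contralateral eye. IOP was read by rebound tonometer in conscious mice at 1, 4 and 23 h post-dose and averaged. Values are expressed as treated minus control eye. Readings continued after treatment stopped. n=10 (days 1–9), n=6 (days 10–12).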

The nature of series [2]: Prodrug activation in buffer containing ZnCl2, MgCl2 and sodium glycine assessed as alkaline phosphatase (unknown origin)-mediated levcromakalim formation. To be noted: human.
Series [3] relates to Mus musculus. Kind of series: Antiglaucoma activity in normotensive C57BL/6 mouse assessed as reduction in intraocular pressure at 2.5 mM compound solution in PBS administered topically once daily as bolus dose to contralateral eye for 7 days measured up to 23 hrs post daily administration by tonometer. It is filed as functional. The essentials:
(§2)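 C57BL/6 retired breeders (>7 months old) received a 5 µl bolus of 2.5 mM solution in PBS topically to one eye once daily for 7 consecutive days, with PBS to the contralateral eye. IOP was measured in conscious, non-anesthetized mice by hand-held rebound tonometer at 1, 4 and 23 h after dosing. Daily IOP is the mean of the three readings, expressed as treated minus vehicle eye (mm Hg). n=10 (days 1–10), n=6 after.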

Series [4] can be described thus: Toxicity in normotensive C57BL/6 mouse assessed as alteration in morphology of aqueous humor outflow pathway at 2.5 mM compound solution in PBS administered topically once daily as bolus dose to contralateral eye for 7 days by hematoxylin and eosin staining based transmission electron microscopic analysis. It is filed as organism-based. To be noted: in vivo, topical_or_ocular, 168 h, 2500 µM. The essentials: (§3)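 After once-daily topical dosing of C57BL/6 mice with 2.5 mM in PBS (5 µl), some animals were sacrificed. Aqueous outflow pathway tissues (trabecular meshwork, Schlemm's canal) were examined by hematoxylin and eosin stained sections and by transmission electron microscopy. Cell structure and number were compared with vehicle-treated eyes.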

Series [5] can be described thus: Toxicity in normotensive C57BL/6 mouse assessed as effect on cell structure in aqueous humor outflow pathway at 2.5 mM compound solution in PBS administered topically once daily as bolus dose to contralateral eye for 7 days by hematoxylin and eosin staining based transmission electron microscopic analysis. It is filed as organism-based. Particulars: in vivo, topical_or_ocular, 168 h, 2500 µM. The essentials: as §3

Series [6] can be described thus: Toxicity in normotensive C57BL/6 mouse assessed as effect on cell number in aqueous humor outflow pathway at 2.5 mM compound solution in PBS administered topically once daily as bolus dose to contralateral eye for 7 days by hematoxylin and eosin staining based transmission electron microscopic analysis. To be noted: in vivo, topical_or_ocular, 168 h, 2500 µM. It is filed as organism-based. The essentials: as §3

Series [7] can be described thus: Toxicity in normotensive C57BL/6 mouse assessed as effect on cell structure in aqueous humor outflow pathway at 5 mM administered topically as solution in PBS once daily as bolus dose to contralateral eye for 5 days by hematoxylin and eosin staining based transmission electron microscopic analysis. It is filed as organism-based. Particulars: in vivo, topical_or_ocular, 120 h, 5000 µM.

A short description of series [8]: Toxicity in normotensive C57BL/6 mouse assessed as effect on cell number in aqueous humor outflow pathway at 5 mM administered topically as solution in PBS once daily as bolus dose to contralateral eye for 5 days by hematoxylin and eosin staining based transmission electron microscopic analysis. It is filed as organism-based. Particulars: in vivo, topical_or_ocular, 120 h, 5000 µM.

Series [9] has as its system Mus musculus. Kind of series: Antiglaucoma activity in normotensive C57BL/6 mouse assessed as reduction in intraocular pressure at 5 mM administered topically as solution in PBS once daily as bolus dose to contralateral eye for 5 days pretreated with 5 mM sodium (3R,4S)-6-cyano-2,2-dimethyl-4-(2-oxopyrrolidin-1-yl)chroman-3-yl phosphate for 5 days by tonometer. It is filed as functional. Summed up:
(§4)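 C57BL/6 mice received sequential once-daily topical 5 µl boluses of 5 mM enantiomers dissolved in PBS to one eye, with vehicle to the contralateral eye. IOP was read by rebound tonometer in conscious mice at 1, 4 and 23 h post-dose, averaged, and expressed relative to the vehicle eye. n=10.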

In series [10] the test system is Oryctolagus cuniculus. Kind of series: Antiglaucoma activity in normotensive Dutch-belted pigmented rabbit assessed as reduction in intraocular pressure at 2.5 mM administered topically as solution in PBS once daily as bolus dose to contralateral eye for 4 days followed by 5 mM compound treatment for 4 days measured up to 23 hrs post daily administration by tonometer. It is filed as functional. The essentials: (§5)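 In normotensive Dutch-belted pigmented rabbits, a PBS solution was applied topically as a 50 µL bolus to one eye once daily: 2.5 mM for 4 days, then 5 mM for 4 days. IOP was measured at 1, 4 and 23 h after each dose and averaged. Values are the absolute difference between treated and control eyes (mmHg).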

Series [11] relates to Oryctolagus cuniculus. As to the kind of experiment: Antiglaucoma activity in normotensive Dutch-belted pigmented rabbit assessed as reduction in intraocular pressure at 5 mM administered topically as solution in PBS once daily as bolus dose to contralateral eye for 4 days pretreated with 2.5 mM compound for 4 days measured up to 23 hrs post daily administration by tonometer. It is filed as functional. The essentials: as §5

In series [12] the test system is Mus musculus. As to the kind of experiment: Antiglaucoma activity in normotensive C57BL/6 mouse assessed as reduction in intraocular pressure at 5 mM administered topically as solution in mixture of DMSO, cremophor EL and PBS once daily as bolus dose to one eye for 6 days followed by 5 mM levcromakalim treatment for 5 days by tonometer. It is filed as functional. The essentials: (§6)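 Following baseline IOP, C57BL/6 mice were dosed topically once daily with a 5 µl bolus to one eye. Dexromakalim was given for 6 days, then levromakalim for 5 days. Each was made as a 100 mM DMSO stock diluted to 5 mM with 10% cremophor EL in PBS. IOP was read by rebound tonometer versus the vehicle-treated contralateral eye.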

Series [13] is described as follows: Toxicity in normotensive C57BL/6 mouse assessed as effect on cell structure in aqueous humor outflow pathway at 5 mM administered topically as solution in mixture of DMSO, cremophor EL and PBS once daily as bolus dose to one eye for 6 days by hematoxylin and eosin staining based transmission electron microscopic analysis. To be noted: in vivo, topical_or_ocular, 144 h, 5000 µM. It is filed as organism-based.

A short description of series [14]: Toxicity in normotensive C57BL/6 mouse assessed as effect on cell number in aqueous humor outflow pathway at 5 mM administered topically as solution in mixture of DMSO, cremophor EL and PBS once daily as bolus dose to one eye for 6 days by hematoxylin and eosin staining based transmission electron microscopic analysis. Particulars: in vivo, topical_or_ocular, 144 h, 5000 µM. It is filed as organism-based.

Series [15] can be described thus: Stability in D2O solution assessed as compound decomposition after 1 week by 1H NMR analysis. To be noted: 168 h. It is filed as physicochemical.
A short description of series [16]: Stability in D2O solution assessed as compound decomposition after 1 week by 31P NMR analysis. To be noted: 168 h. It is filed as physicochemical.
Series [17] has as its system Mus musculus. As to the kind of experiment: Antiglaucoma activity in normotensive C57BL/6 mouse assessed as reduction in intraocular pressure at 5 mM compound solution in PBS administered topically once daily as bolus dose to one eye for 6 days measured up to 72 hrs post treatment by tonometer. It is filed as functional, organism-based. The essentials:
as §1

Series [18] relates to Mus musculus. As to the kind of experiment: Antiglaucoma activity in normotensive C57BL/6 mouse assessed as reduction in intraocular pressure at 5 mM administered topically as solution in PBS once daily as bolus dose to contralateral eye for 5 days followed by 5 mM sodium (3S,4R)-6-cyano-2,2-dimethyl-4-(2-oxopyrrolidin-1-yl)chroman-3-yl phosphate treatment for 5 days by tonometer. It is filed as functional. The essentials:
as §4

Series [19] concerns Mus musculus. As to the kind of experiment: Antiglaucoma activity in normotensive C57BL/6 mouse assessed as reduction in intraocular pressure at 5 mM administered topically as solution in mixture of DMSO, cremophor EL and PBS once daily as bolus dose to one eye for 5 days measured up to 23 hrs post daily administration by tonometer. It is filed as functional. The essentials:
as §6

For series [20], the system named is Mus musculus. Kind of series: Antiglaucoma activity in normotensive C57BL/6 mouse assessed as reduction in intraocular pressure at 5 mM administered topically as solution in mixture of DMSO, cremophor EL and PBS once daily as bolus dose to contralateral eye for 5 days pretreated with 5 mM dexcromakalim for 6 days by tonometer. It is filed as functional. The essentials:
as §6

Series [21] can be described thus: Toxicity in normotensive C57BL/6 mouse assessed as effect on cell structure in aqueous humor outflow pathway at 5 mM administered topically as solution in mixture of DMSO, cremophor EL and PBS once daily as bolus dose to contralateral eye for 5 days by hematoxylin and eosin staining based transmission electron microscopic analysis. It is filed as organism-based. Particulars: in vivo, topical_or_ocular, 120 h, 5000 µM.

Series [22] can be described thus: Toxicity in normotensive C57BL/6 mouse assessed as effect on cell number in aqueous humor outflow pathway at 5 mM administered topically as solution in mixture of DMSO, cremophor EL and PBS once daily as bolus dose to contralateral eye for 5 days by hematoxylin and eosin staining based transmission electron microscopic analysis. It is filed as organism-based. Particulars: in vivo, topical_or_ocular, 120 h, 5000 µM.

The nature of series [23]: Solubility in water at 10 mg/ml. It is filed as physicochemical. Particulars: buffer.
Series [24] is described as follows: Stability of compound in D2O solution. It is filed as physicochemical.
Series [25] concerns Mus musculus. As to the kind of experiment: Antiglaucoma activity in normotensive C57BL/6 mouse assessed as reduction in intraocular pressure at 2.5 mM compound solution in PBS administered topically once daily as bolus dose to contralateral eye for 7 days measured up to 48 hrs after cessation of drug treatment by tonometer. It is filed as functional, organism-based. Summed up:
as §2

Activity calls are given as the source filed them. The calls are words filed in the database; no cut-off is given here.

On to `CC(C)C[C@@H](NC(=O)CN)C(=O)O[C@H]1[C@H](N2CCCC2=O)c2cc(C#N)ccc2OC1(C)C`, for which the Activity in the series with Mus musculus [1] amounted to 1.57 mmHg.

With `CC1(C)Oc2ccc(C#N)cc2[C@@H](N2CCCC2=O)[C@@H]1OP(=O)([O-])[O-].[Na+].[Na+]`, the Drug metabolism entry in [2] was “Metabolite_Detected”. The Activity in the series on Mus musculus [3] is reported as 3.14 mmHg; in series [4] it was “Non-Toxic”; in series [5] it was “Non-Toxic”; in series [6], “Non-Toxic”; in series [7], “Non-Toxic”; in [8], “Non-Toxic”. Besides, the Activity in the series with Mus musculus [9] is on record as 3.82 mmHg; in the series with Oryctolagus cuniculus [10], 2.02 mmHg; with Oryctolagus cuniculus [11], 2.26 mmHg.

Take `CC1(C)Oc2ccc(C#N)cc2[C@H](N2CCCC2=O)[C@H]1O` [(-)-CROMAKALIM]: the Activity is recorded as 0.73 mmHg in the series with Mus musculus [12], “Non-Toxic” in series [13] and “Non-Toxic” in series [14].

In the case of `CC(C)C[C@H](NC(=O)CN)C(=O)OCO[C@H]1[C@H](N2CCCC2=O)c2cc(C#N)ccc2OC1(C)C`, the Activity in the series on Mus musculus [1] was 1.93 mmHg.

As to `CC1(C)Oc2ccc(C#N)cc2[C@@H](N2CCCC2=O)[C@@H]1OCOP(=O)([O-])[O-].[Na+].[Na+]` (racemic), the Stability entry in series [15] and in series [16] was “Stable” in each case. The Activity in the series on Mus musculus [3] was found to be 1.81 mmHg.

On to `CC1(C)Oc2ccc(C(F)(F)F)cc2[C@@H](N2CCCC2=O)[C@@H]1OP(=O)([O-])[O-].[Na+].[Na+]`, for which the Activity in the series on Mus musculus [1] is given as 3.91 mmHg; with Oryctolagus cuniculus [10], 1.06 mmHg; with Oryctolagus cuniculus [11] it was 1.6 mmHg. In addition, the result in the series with Mus musculus [17] was Active.

Take `CC1(C)Oc2ccc(C#N)cc2[C@H](N2CCCC2=O)[C@H]1OP(=O)([O-])[O-].[Na+].[Na+]`: the Activity in the series with Mus musculus [18] is listed as 0.14 mmHg; in series [7], “Non-Toxic”; in series [8], “Non-Toxic”.

Consider `CC1(C)Oc2ccc(C#N)cc2[C@@H](N2CCCC2=O)[C@@H]1O` (racemic) [LEVCROMAKALIM], for which, in the series with Mus musculus [19], the Activity is reported as 3.19 mmHg.

Consider `CC1(C)Oc2ccc(C#N)cc2[C@@H](N2CCCC2=O)[C@@H]1O` [LEVCROMAKALIM], for which the figures for the Activity (with Mus musculus [20]; in series [21]; in [22]) were 3.37 mmHg, “Non-Toxic” and “Non-Toxic”, respectively.

With `CC1(C)Oc2ccc(C#N)cc2[C@@H](N2CCCC2=O)[C@@H]1OP(=O)([O-])[O-].[Na+].[Na+]` (racemic), the solubility result in series [23] was “Soluble”. Besides, in series [24], the Stability was more than 6 months. Besides, in the series on Mus musculus [3], the Activity was 2.5 mmHg.

On to `CC(C)C[C@H](NC(=O)CN)C(=O)O[C@H]1[C@H](N2CCCC2=O)c2cc(C#N)ccc2OC1(C)C`, for which, in the series with Mus musculus [1], the Activity amounted to 2.45 mmHg.

In the case of `CC1(C)Oc2ccc(C#N)cc2[C@@H](N2CCCC2=O)[C@@H]1OP(=O)(O)O`, the outcome with Mus musculus [25] was inactive.
